Reference: ChEMBL document CHEMBL1142885, “Evaluation of [11C]hemicholinium-15 and [18F]hemicholinium-15 as new potential PET tracers for the high-affinity choline uptake system in the heart” (Bioorg Med Chem, 2007)

Assays:
Conditions in all cases: in vivo
Kidney = experiment: Biodistribution in Fisher rat kidney at 1 to 3 mCi, iv after 20 mins; type: ADME, organism-based
Summary of the method: (§1)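 Fisher rats (200–300 g) given [¹¹C]HC-15 or [¹⁸F]HC-15 (1–3 mCi, sub-pharmacologic) by tail-vein iv injection under conscious restraint. Sacrificed by decapitation under halothane anesthesia at 20 min, tissues excised and weighed, decay-corrected radioactivity gamma-counted. Expressed as %ID and %ID/g; values are the average of four rats.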

Brain = experiment: Biodistribution in Fisher rat brain at 1 to 3 mCi, iv after 20 mins; type: ADME, organism-based; summary of the method: as §1
Liver = experiment: Biodistribution in Fisher rat liver at 1 to 3 mCi, iv after 20 mins; type: ADME, organism-based; summary of the method: as §1
[1] = Biodistribution in Fisher rat left atrium at 1 to 3 mCi, iv after 20 mins; type: ADME, organism-based, Cardiac atrium; summary of the method: as §1
Solar plexus = experiment: Biodistribution in Fisher rat solar plexus at 1 to 3 mCi, iv after 20 mins; type: ADME, organism-based; summary of the method: as §1
[2] = Biodistribution in Fisher rat right atrium at 1 to 3 mCi, iv after 20 mins; type: ADME, organism-based, Cardiac atrium; summary of the method: as §1
[3] = Biodistribution in Fisher rat atrioventricular node at 1 to 3 mCi, iv after 20 mins; type: ADME, organism-based; summary of the method: as §1
Blood = experiment: Biodistribution in Fisher rat blood at 1 to 3 mCi, iv after 20 mins; type: ADME, organism-based; summary of the method: as §1
Septum = experiment: Biodistribution in Fisher rat septum at 1 to 3 mCi, iv after 20 mins; type: ADME, organism-based; summary of the method: as §1
[4] = Biodistribution in Fisher rat right ventricle at 1 to 3 mCi, iv after 20 mins; type: ADME, organism-based, Heart right ventricle; summary of the method: as §1
[5] = Biodistribution in Fisher rat urine at 1 to 3 mCi, iv after 20 mins; type: ADME, organism-based; summary of the method: as §1
[6] = Biodistribution in Fisher rat left ventricle at 1 to 3 mCi, iv after 20 mins; type: ADME, organism-based, Heart left ventricle; summary of the method: as §1
[7] = Biodistribution in Fisher rat skeletal muscle s at 1 to 3 mCi, iv after 20 mins; type: ADME, organism-based, Muscle tissue; summary of the method: as §1
Lung = experiment: Biodistribution in Fisher rat lung at 1 to 3 mCi, iv after 20 mins; type: ADME, organism-based; summary of the method: as §1

Row | Drug uptake (Kidney) | Drug uptake (Brain) | Drug uptake (Liver) | Drug uptake [1] | Drug uptake (Solar plexus) | Drug uptake [2] | Drug uptake [3] | Drug uptake (Blood) | Drug uptake (Septum) | Drug uptake [4] | Drug uptake [5] | Drug uptake [6] | Drug uptake [7] | Drug uptake (Lung) | SMILES
1 | 3.618 % ID/g | 0.022 % ID/g | 6.284 % ID/g | 0.526 % ID/g | 0.938 % ID/g | 0.488 % ID/g | 1.083 % ID/g | 0.181 % ID/g | 0.01 % ID/g | 1.316 % ID/g | 31.835 % ID/g | 0.859 % ID/g | 0.091 % ID/g | 1.302 % ID/g | C[N+]1([11CH3])CCOC(O)(c2ccccc2)C1.O=S(=O)([O-])C(F)(F)F (stereo not drawn)
2 | 11.651 % ID/g | 0.046 % ID/g | 4.378 % ID/g | 0.796 % ID/g | 0.744 % ID/g | 0.756 % ID/g | 0.793 % ID/g | 0.201 % ID/g | 1.557 % ID/g | 0.037 % ID/g | 17.434 % ID/g | 1.28 % ID/g | 0.145 % ID/g | 3.423 % ID/g | C[N+]1(C[18F])CCOC(O)(c2ccccc2)C1.O=S(=O)([O-])C(F)(F)F (stereo not drawn)
